# Reference: PubChem BioAssay AID588777 (Broad Institute, 2011)
# Active and inactive are the calls of the source.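 Rule for the calls: active = compound whose fitted half-maximal concentration, rising or falling, is at most ten times its top tested dose; inconclusive = flat fit showing 30 to 70% decrease, or bad fit; inactive = the rest.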
# Molecular target: Scavenger receptor class B member 1 (Mus musculus) (UniProt Q61009)
# Test: modulators of HDL binding to SR-BI, dose response, orthogonal assay for SR-BI HDL uptake inhibitor project, ldlA[mSR-BI] cells, Alexa488-HDL, powder samples (AID 588777)
# Conditions: Alexa488-HDL binding fluorescence, 3 h
# In short: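 Detection: bottom-read Alexa488 fluorescence; Material: ldlA[mSR-BI] cells expressing murine scavenger receptor SR-BI; Also added: Alexa488-labelled HDL at 10 µg/mL; Incubation: 3 h at 37 °C; Doses: compound dose series.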
# Chain of Scavenger receptor class B member 1 (Mus musculus) (Q61009 whole entry, looked up): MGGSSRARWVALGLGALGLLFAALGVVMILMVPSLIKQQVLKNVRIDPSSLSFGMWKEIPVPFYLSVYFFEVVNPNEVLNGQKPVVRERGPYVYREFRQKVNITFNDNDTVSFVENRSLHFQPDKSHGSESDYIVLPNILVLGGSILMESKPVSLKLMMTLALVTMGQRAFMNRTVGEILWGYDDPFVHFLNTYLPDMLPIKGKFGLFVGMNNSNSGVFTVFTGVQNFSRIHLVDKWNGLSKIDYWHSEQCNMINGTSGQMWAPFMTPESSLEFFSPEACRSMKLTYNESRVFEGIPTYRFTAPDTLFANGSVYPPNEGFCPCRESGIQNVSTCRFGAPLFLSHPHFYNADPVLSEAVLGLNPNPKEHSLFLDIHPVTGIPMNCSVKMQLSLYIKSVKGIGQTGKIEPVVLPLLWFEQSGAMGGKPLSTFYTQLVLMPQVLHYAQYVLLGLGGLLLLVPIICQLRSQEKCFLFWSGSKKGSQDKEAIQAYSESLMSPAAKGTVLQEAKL
row,Structure (SMILES),AC50 [µM]
1,C[C@H]1CN([C@@H](C)CO)C(=O)c2cccc(NC(=O)Nc3ccc(F)cc3)c2O[C@@H]1CN(C)Cc1ccc(Cl)c(Cl)c1,0.533
2,CC(OC(=O)c1cccc(NS(C)(=O)=O)c1)C(=O)Nc1ccc(N2CCOCC2)cc1 (stereo not drawn),4.47
3,O=C(Nc1ccc(-c2nc3cc(NC(=O)c4ccccc4Cl)ccc3o2)cc1)c1ccccc1Cl,0.0819
4,C[C@@H]1CN([C@H](C)CO)C(=O)c2cc(NC(=O)Cc3cn(C)c4ccccc34)ccc2O[C@@H]1CN(C)S(=O)(=O)c1ccc(F)cc1,21.5
5,C[C@@H]1CN([C@H](C)CO)C(=O)c2cc(NC(=O)Cc3cn(C)c4ccccc34)ccc2O[C@H]1CN(C)S(=O)(=O)c1ccc(Cl)cc1,0.168
6,C[C@H]1CN([C@@H](C)CO)C(=O)c2cccc(NC(=O)Nc3ccccc3)c2O[C@@H]1CN(C)Cc1ccc(C(F)(F)F)cc1,19.4
7,O=C(Nc1ccc(-c2nc3ccc(NC(=O)c4ccccc4)cc3[nH]2)cc1)c1ccccc1,0.328
8,Cc1cc(SC(C)C(=O)Nc2ncc(Cl)cc2Cl)nc2ccccc12 (stereo not drawn),6.84
9,C[C@@H]1CN([C@H](C)CO)C(=O)c2cc(NC(=O)Cc3cn(C)c4ccccc34)ccc2O[C@H]1CN(C)C(=O)Nc1ccc(F)cc1,1.93
10,CCOC(=O)Nc1cccc(NC(=O)c2cc(OC)cc(OC)c2)c1,2.27
11,C[C@H]1CN([C@@H](C)CO)C(=O)c2cccc(NC(=O)Nc3ccccc3)c2O[C@@H]1CN(C)Cc1ccccc1,13.8
12,C[C@@H]1CN([C@H](C)CO)C(=O)c2cc(NC(=O)Cc3cn(C)c4ccccc34)ccc2O[C@H]1CN(C)S(=O)(=O)c1ccccc1,8.36
13,C[C@@H]1CN([C@@H](C)CO)C(=O)c2cc(NC(=O)Cc3cn(C)c4ccccc34)ccc2O[C@H]1CN(C)S(=O)(=O)c1ccc(F)cc1,10.2
14,O=C(Nc1cc(Cl)ccc1Cl)c1cc(Br)ccc1NS(=O)(=O)c1ccc(Cl)c([N+](=O)[O-])c1,4.23
15,C[C@@H]1CN([C@H](C)CO)C(=O)c2cc(NC(=O)Cc3cn(C)c4ccccc34)ccc2O[C@H]1CN(C)S(C)(=O)=O,25
16,C[C@@H]1CN([C@H](C)CO)C(=O)c2cc(NC(=O)Cc3cn(C)c4ccccc34)ccc2O[C@H]1CN(C)S(=O)(=O)c1ccc(F)cc1,2.06
17,O=C(Nc1cccc(NC(=O)c2cc([N+](=O)[O-])ccc2Cl)n1)c1cc([N+](=O)[O-])ccc1Cl,5.11
18,Cc1ccc(-c2nnc(N3CCC(C)CC3)c3ccccc23)cc1C,5.54
19,CCOc1ccccc1/C=C/c1onc(C)c1S(=O)(=O)N1CCC(C(=O)NC(C)(C)C)CC1,11.3
20,CC(C)NC(=O)Nc1cccc2c1O[C@H](CN(C)Cc1ccc(Cl)c(Cl)c1)[C@@H](C)CN([C@@H](C)CO)C2=O,9.96
21,O=C(Nc1ccc(-c2nc3ccc(NC(=O)c4ccccc4[N+](=O)[O-])cc3[nH]2)cc1)c1ccccc1[N+](=O)[O-],0.0549
22,COc1ccc([C@H]2CC(=O)C=C(c3cccc4c3sc3ccccc34)C2)cc1OC,2.28
23,N#Cc1sc2nc(C3CC3)cc(-c3ccc(Cl)cc3)c2c1N,20.1

row,Structure (SMILES),AC50 [µM]
1,CCOC(=O)N1CCC(NC(=O)c2ccc3c(c2)N(Cc2ccc(F)cc2)CCS3)CC1,2.4
2,CC(C)OCCCNC(=O)c1ccc(C2SCC(=O)N2Cc2ccco2)cc1 (stereo not drawn),16.5
3,C[C@@H]1CN([C@@H](C)CO)C(=O)c2cc(NC(=O)Cc3cn(C)c4ccccc34)ccc2O[C@@H]1CN(C)S(=O)(=O)c1ccc(F)cc1,22.8
4,COc1ccc(-c2nnn(CC(=O)N(C3CCCCC3)C(C)C(=O)NC3CCCC3)n2)cc1OC (stereo not drawn),0.422
5,CCOc1ccc(NC(=O)CN2CCN(CC(=O)Nc3cc(OC)cc(OC)c3)CC2)cc1,0.128
6,CCn1c(COc2c(C)cccc2C)nnc1SCC(=O)N1CCN(c2ccccc2)CC1,5.89
7,COc1ccc(OC)c(CCNC(=O)c2ccc3c(c2)N(Cc2ccc(F)cc2)CCS3)c1,6.52
8,O=C(Nc1ccc(-c2nc3cc(NC(=O)c4ccc(NC(=O)c5cccc6ccccc56)cc4)ccc3[nH]2)cc1)c1ccc(NC(=O)c2cccc3ccccc23)cc1,< 0.015
9,C[C@H](CO)N1C[C@H](C)[C@H](CN(C)S(=O)(=O)c2ccc(F)cc2)Oc2ccc(NC(=O)Cc3cn(C)c4ccccc34)cc2C1=O,30.9
10,C[C@H]1CN([C@@H](C)CO)C(=O)c2cccc(NC(=O)Nc3ccccc3)c2O[C@@H]1CN(C)Cc1ccc(Cl)c(Cl)c1,1.79
11,Cc1cc(C)n(CC(=O)NC2CCCc3c2cnn3-c2ccc(C)c(C)c2)n1 (stereo not drawn),0.0494
12,C[C@H](CO)N1C[C@H](C)[C@H](CN(C)S(=O)(=O)c2ccc(F)cc2)Oc2ccc(NS(C)(=O)=O)cc2C1=O,21
13,O=C(Nc1ccc(Cl)cc1C(=O)c1ccc(Cl)cc1)c1cc(Br)ccc1NS(=O)(=O)c1ccc(Cl)cc1,21.7
14,Cc1cc(C)c2c(c1)NC(c1cc3c(cc1Br)OCO3)C1CC=CC21 (stereo not drawn),8.25
15,Cc1ccccc1NC(=O)NCC1CCN(c2ccc(S(=O)(=O)N3CCOCC3)cc2)CC1,3.98
16,COC(=O)c1cn(C(=O)c2cccc3ccccc23)c2ccccc12,23
17,Nc1ccc(C(=O)Nc2ccc(-c3nc4ccc(NC(=O)c5ccc(N)cc5)cc4[nH]3)cc2)cc1,4.55
18,Cc1cc(C(=O)C(C)OC(=O)C2=NNC(=O)CC2)c(C)n1-c1ccc(OC(F)F)cc1 (stereo not drawn),7.45
19,C[C@H]1CN([C@@H](C)CO)C(=O)c2cc(NC(=O)Cc3cn(C)c4ccccc34)ccc2O[C@H]1CN(C)S(=O)(=O)c1ccc(F)cc1,25.4
20,CCc1sc(N2C(=O)C3C4CCC(C4=C(C)C)C3C2=O)nc1-c1ccccc1 (stereo not drawn),0.441
21,COc1cccc(-c2csc(N3CCN(C(=S)Nc4cccc(Cl)c4)CC3)n2)c1,12
22,CC(C)(C)NC(=O)N1CCN(c2ncccc2C(F)(F)F)CC1,7.61
23,CCc1cc2cc3c(cc2nc1SCC(=O)OC(C)C)OCO3,1.48

# Same assay, conditions: Alexa488-HDL binding fluorescence, 3 h, at 11 µM (top of the series)
row,Structure (SMILES),"activity change, either direction"
1,C[C@H](CO)N1C[C@H](C)[C@@H](CN(C)S(=O)(=O)c2ccc(F)cc2)Oc2ccc(NC(=O)Cc3cn(C)c4ccccc34)cc2C1=O,inactive

# Same assay, conditions: Alexa488-HDL binding fluorescence, 3 h, at 35 µM (top of the series)
row,Structure (SMILES),"activity change, either direction"
1,C[C@H]1CN([C@@H](C)CO)C(=O)c2cc(NC(=O)Nc3ccccc3)ccc2O[C@@H]1CN(C)Cc1ccc(Cl)c(Cl)c1,inactive
2,O=C(Nc1ccccc1)c1ccccc1NS(=O)(=O)c1ccc(Cl)cc1,inactive
3,CCC(=O)N1CCc2cc(-c3csc(NC(=O)c4ccco4)n3)ccc21,inactive
4,C[C@H](CO)N1C[C@H](C)[C@H](CN(C)S(=O)(=O)c2ccc(F)cc2)Oc2ccc(NC(=O)CCC(F)(F)F)cc2C1=O,inactive
5,O=C(Nc1cc(C(F)(F)F)ccc1Cl)c1ccccc1NS(=O)(=O)c1ccc(Cl)cc1,inactive
6,C[C@H]1CN([C@@H](C)CO)C(=O)c2cccc(NC(=O)Nc3ccccc3)c2O[C@@H]1CN(C)S(C)(=O)=O,inactive
7,O=C(Nc1cc(Cl)ccc1Cl)c1cc(Cl)ccc1NS(=O)(=O)c1ccc(Cl)c([N+](=O)[O-])c1,inactive
8,C[C@H]1CN([C@@H](C)CO)C(=O)c2cccc(NS(C)(=O)=O)c2O[C@@H]1CN(C)Cc1ccc(Cl)c(Cl)c1,inactive
9,O=C(Nc1ccc(-c2nc3ccc(NC(=O)c4ccc(Cl)cc4)cc3[nH]2)cc1)c1ccc(Cl)cc1,inactive
10,O=C(Nc1ccc(-c2nc3cc(NC(=O)c4ccccc4[N+](=O)[O-])ccc3o2)cc1)c1ccccc1[N+](=O)[O-],inactive

# Same assay, conditions: Alexa488-HDL binding fluorescence, 3 h, at 68 µM (top of the series)
row,Structure (SMILES),"activity change, either direction"
1,Cc1ccc2oc(-c3cccc(NC(=O)c4cc(-n5cnnc5)ccc4Cl)c3)nc2c1,inactive
